Source: ChEMBL document CHEMBL1649299, “Eradication of intracellular Salmonella enterica serovar Typhimurium with a small-molecule, host cell-directed agent” (Antimicrob Agents Chemother, 2009)
The source made the active and inactive calls.

Key:
Salmonella typhimurium [1] = assay: Antimicrobial activity against Salmonella enterica serovar Typhimurium ATCC 14028 infected in mouse J774.1 cells; type: functional, organism-based; settings: Salmonella enterica subsp. enterica serovar Typhimurium
How it was run: (§1)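 Macrophages were seeded at 5.0 × 10^5 cells/well for 12–16 h; THP-1 cells were first differentiated with 20 nM TPA for 48 h. Bacteria were subcultured 3 h in LB and added at MOI 25 for 30 min. Cells then received 100 μg/ml gentamicin for 1 h and were washed. Treatment was in medium with 10% FBS and 10 μg/ml gentamicin. Survivors were released with 0.1% Triton X-100 and counted as CFU on LB agar after 16 h at 37°C.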

[2] = biological target: RAC-alpha serine/threonine-protein kinase (Mus musculus) (UniProt P31750); assay: Inhibition of Akt phosphorylation in mouse RAW264.7 cells infected with Salmonella enterica serovar Typhimurium ATCC 14028 assessed as decrease of p-473Ser-Akt level after 8 hrs by Western blotting; type: cell-based
How it was run: (§2)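 Infected RAW264.7 cells were treated for 8 h and then lysed in M-PER on ice. Lysates (25 μg/lane) were run on SDS gels and transferred to nitrocellulose. Membranes were blocked with 3% skim milk in TBS, incubated with primary antibody for 12 h at 4°C and then HRP secondary, and detected by enhanced chemiluminescence.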

Salmonella typhimurium [3] = assay: Antimicrobial activity against Salmonella enterica serovar Typhimurium ATCC 14028 infected in BALB/c mouse assessed as increase of host survival days at 2.5 mg/kg, po administered after 24 hrs of post infection qd relative to control
RAW264.7 [4] = assay: Cytotoxicity against Salmonella enterica serovar Typhimurium ATCC 14028 infected in mouse RAW264.7 cells assessed as cell viability at 1 uM after 24 hrs by MTT assay; type: cell-based; settings: raw264.7, 24 h
Salmonella typhimurium [5] = assay: Antimicrobial activity against Salmonella enterica serovar Typhimurium ATCC 14028 infected in human TPA-differentiated THP1 cells; type: functional, organism-based; settings: Salmonella enterica subsp. enterica serovar Typhimurium, THP-1; how it was run: as §1
Salmonella typhimurium [6] = assay: Antimicrobial activity against Salmonella enterica serovar Typhimurium ATCC 14028 infected in mouse RAW264.7 cells transfected with shRNA assessed as reduction of Beclin-1 expression at 1 uM after 2 hrs by immunoblotting relative to control; type: functional, Salmonella enterica subsp. enterica serovar Typhimurium; set-up: scale not given: the % may be the effect or the level left
How it was run: (§3)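 Beclin-1 or Atg7 shRNA plasmids, with GFP shRNA as control, were nucleofected into RAW264.7 cells (2 × 10^6 cells, 2 μg DNA). Stable clones were selected with 2 μg/ml puromycin and kept in 1 μg/ml. Knockdown was measured by immunoblotting.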

Salmonella typhimurium [7] = assay: Antimicrobial activity against Salmonella enterica serovar Typhimurium ATCC 14028 at 1 to 5 uM after 480 mins; type: functional, organism-based; settings: Salmonella enterica subsp. enterica serovar Typhimurium
Salmonella typhimurium [8] = assay: Antimicrobial activity against Salmonella enterica serovar Typhimurium ATCC 14028 infected in mouse RAW264.7 cells assessed as reduction of bacterial survival at 1 uM after 2 hrs relative to control; type: functional, Salmonella enterica subsp. enterica serovar Typhimurium
How it was run: (§4)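 RAW264.7 cells were seeded at 5.0 × 10^5 cells/well for 12–16 h. Log-phase bacteria (1:33 subculture, 3 h in LB, 37°C) were added at MOI 25 for 30 min. Extracellular bacteria were killed with 100 μg/ml gentamicin for 1 h, then washed off. Cells were treated in medium with 10% FBS and 10 μg/ml gentamicin (DMSO 0.1% final) and lysed with 0.1% Triton X-100. CFU were counted on LB agar after 16 h at 37°C.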

Salmonella typhimurium [9] = assay: Antimicrobial activity against Salmonella enterica serovar Typhimurium ATCC 14028 infected in BALB/c mouse assessed as reduction of spleen bacterial load at 2.5 mg/kg, administered intragastrically after 24 hrs of post infection qd for 4 days measured on day 5 relative to control; type: functional, Salmonella enterica subsp. enterica serovar Typhimurium; set-up: scale not given: the % may be the effect or the level left; settings: route intragastric
How it was run: (§5)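 Female BALB/c mice, 8–10 weeks old, were infected by intragastric gavage with an overnight culture at 10^5 organisms in 0.1 ml PBS (50% lethal dose). Starting 24 h post-infection, drug in 0.5% methylcellulose–0.1% Tween 80 in water was given by gavage once daily for 4 days at 1, 2.5 or 5 mg/kg, 7–9 mice per group. On day 5 post-infection, liver and spleen were homogenized in 10 ml cold PBS and plated on LB agar to count CFU.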

[10] = biological target: RAC-alpha serine/threonine-protein kinase (Mus musculus) (UniProt P31750); assay: Inhibition of Akt phosphorylation in mouse RAW264.7 cells infected with Salmonella enterica serovar Typhimurium ATCC 14028 assessed as decrease of phosphorylated GSK3-beta level at 1 uM after 8 hrs by Western blotting; type: cell-based; how it was run: as §2
RAW264.7 [11] = assay: Cytotoxicity against mouse RAW264.7 cells assessed as cell viability at 1 uM after 24 hrs by MTT assay; type: cell-based; settings: raw264.7, 24 h
RAW264.7 [12] = assay: Induction of autophagy in mouse RAW264.7 cells assessed as LC3-positive puncta with diameter greater than 1 uM in cytoplasm at 1 uM by immunofluorescence microscopic analysis; type: functional, cell-based
How it was run: (§6)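 RAW264.7 cells were fixed in 4% formaldehyde for 20 min at 25°C, permeabilized with 0.5% Triton X-100, and blocked overnight in 3% BSA. Staining used primary antibody (anti-LC3 for autophagosomes) for 1 h, then fluorescent secondary antibody for 1 h, with DAPI for nuclei. Slides were read by wide-field or confocal microscopy. For colocalization, only bacteria in direct contact with autophagosomes in 3-D confocal images were scored. Giant puncta were defined as ≥1 μm.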

Salmonella typhimurium [13] = assay: Antimicrobial activity against Salmonella enterica serovar Typhimurium ATCC 14028 infected in mouse RAW264.7 cells transfected with HA-tagged CA-Akt1 assessed as inhibition of intracellular bacterial survival at 1 uM after 8 hrs; type: functional, organism-based; settings: Salmonella enterica subsp. enterica serovar Typhimurium; how it was run: as §1
RAW264.7 [14] = assay: Induction of autophagy in mouse RAW264.7 cells assessed as increase of LC3 punctum formation at 1 uM by immunofluorescence microscopic analysis; type: functional, cell-based; how it was run: as §6
Salmonella typhimurium [15] = assay: Antimicrobial activity against Salmonella enterica serovar Typhimurium ATCC 14028 infected in mouse RAW264.7 cells assessed as reduction in bacterial load at 1 uM after 8 hrs by immunofluorescent staining; type: functional, Salmonella enterica subsp. enterica serovar Typhimurium; set-up: scale not given: the % may be the effect or the level left; how it was run: as §6
Salmonella typhimurium [16] = assay: Antimicrobial activity against Salmonella enterica serovar Typhimurium ATCC 14028 infected in mouse RAW264.7 cells assessed as inhibition of intracellular bacterial growth after 8 hrs; type: functional, organism-based, Salmonella enterica subsp. enterica serovar Typhimurium; settings: ATCC 14028, RAW264.7, 8 h; how it was run: as §4
RAW264.7 [17] = assay: Cytotoxicity against mouse RAW264.7 cells assessed as cell viability after 24 hrs by MTT assay; type: cell-based; settings: RAW264.7, 24 h
Salmonella typhimurium [18] = assay: Antimicrobial activity against Salmonella enterica serovar Typhimurium ATCC 14028 infected in mouse RAW264.7 cells assessed as inhibition of intracellular bacterial growth at 1 uM after 4 hrs in presence of vacuolar ATPase inhibitor bafilomycin A1; type: functional, organism-based; settings: Salmonella enterica subsp. enterica serovar Typhimurium; how it was run: as §1
Salmonella typhimurium [19] = assay: Antimicrobial activity against Salmonella enterica serovar Typhimurium ATCC 14028 infected in mouse RAW264.7 cells assessed as reduction of bacterial count at 1 uM pretreated 30 mins before infection measured after 1 hr; type: functional, organism-based; settings: Salmonella enterica subsp. enterica serovar Typhimurium
How it was run: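 Bacteria were pre-exposed to vehicle (DMSO) or 1 μM drug in culture medium for 30 min. They were then used to infect RAW264.7 cells at MOI 25 for 30 min, followed by 100 μg/ml gentamicin for 1 h and PBS washes. Intracellular bacteria were counted as CFU 1 h later after Triton X-100 lysis.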

Salmonella typhimurium [20] = assay: Antimicrobial activity against Salmonella enterica serovar Typhimurium ATCC 14028 infected in BALB/c mouse assessed as reduction of liver bacterial load at 2.5 mg/kg, administered intragastrically after 24 hrs of post infection qd for 4 days measured on day 5 relative to control; type: functional, Salmonella enterica subsp. enterica serovar Typhimurium; set-up: scale not given: the % may be the effect or the level left; settings: route intragastric; how it was run: as §5
Salmonella typhimurium [21] = assay: Antimicrobial activity against Salmonella enterica serovar Typhimurium ATCC 14028 infected in mouse RAW264.7 cells assessed as inhibition of intracellular bacterial growth at 1 uM after 8 hrs; type: functional, Salmonella enterica subsp. enterica serovar Typhimurium; set-up: scale not given: the % may be the effect or the level left; how it was run: as §4
Salmonella typhimurium [22] = assay: Antimicrobial activity against Salmonella enterica serovar Typhimurium ATCC 14028 infected in mouse RAW264.7 cells assessed as colocalization of organism with autophagosomes at 1 uM after 1 hr by immunofluorescence microscopic analysis relative to control; type: functional, Salmonella enterica subsp. enterica serovar Typhimurium; how it was run: as §6
[23] = biological target: RAC-alpha serine/threonine-protein kinase (Mus musculus) (UniProt P31750); assay: Inhibition of Akt phosphorylation in mouse RAW264.7 cells infected with Salmonella enterica serovar Typhimurium ATCC 14028 assessed as decrease of p-308Thr-Akt level after 8 hrs by Western blotting; type: cell-based; how it was run: as §2
Salmonella typhimurium [24] = assay: Antimicrobial activity against Salmonella enterica serovar Typhimurium ATCC 14028 infected in BALB/c mouse assessed as reduction of spleen bacterial load at 5 mg/kg, administered intragastrically after 24 hrs of post infection qd for 4 days measured on day 5 relative to control; type: functional, Salmonella enterica subsp. enterica serovar Typhimurium; set-up: scale not given: the % may be the effect or the level left; settings: route intragastric; how it was run: as §5
Salmonella typhimurium [25] = assay: Antimicrobial activity against Salmonella enterica serovar Typhimurium ATCC 14028 infected in mouse RAW264.7 cells assessed as inhibition of intracellular bacterial growth at 1 uM after 8 to 24 hrs in presence of gentamicin; type: functional, organism-based; settings: Salmonella enterica subsp. enterica serovar Typhimurium; how it was run: as §1
Salmonella typhimurium [26] = assay: Antimicrobial activity against Salmonella enterica serovar Typhimurium ATCC 14028 infected in mouse RAW264.7 cells transfected with HA-tagged CA-Akt1 assessed as inhibition of intracellular bacterial survival at 1 uM after 2 hrs; type: functional, organism-based; settings: Salmonella enterica subsp. enterica serovar Typhimurium; how it was run: as §1
Salmonella typhimurium [27] = assay: Antimicrobial activity against Salmonella enterica serovar Typhimurium ATCC 14028 infected in mouse RAW264.7 cells transfected with shRNA assessed as reduction of Atg7 expression at 1 uM after 2 hrs by immunoblotting relative to control; type: functional, Salmonella enterica subsp. enterica serovar Typhimurium; set-up: scale not given: the % may be the effect or the level left; how it was run: as §3
Salmonella typhimurium [28] = assay: Antimicrobial activity against Salmonella enterica serovar Typhimurium ATCC 14028 infected in BALB/c mouse assessed as reduction of liver bacterial load at 5 mg/kg, administered intragastrically after 24 hrs of post infection qd for 4 days measured on day 5 relative to control; type: functional, Salmonella enterica subsp. enterica serovar Typhimurium; set-up: scale not given: the % may be the effect or the level left; settings: route intragastric; how it was run: as §5
Salmonella typhimurium [29] = assay: Antimicrobial activity against Salmonella enterica serovar Typhimurium ATCC 14028 infected in mouse RAW264.7 cells assessed as inhibition of intracellular bacterial growth at 1 uM after 4 hrs; type: functional, organism-based, Salmonella enterica subsp. enterica serovar Typhimurium; how it was run: as §4

Chain of RAC-alpha serine/threonine-protein kinase (Mus musculus) (P31750 whole entry): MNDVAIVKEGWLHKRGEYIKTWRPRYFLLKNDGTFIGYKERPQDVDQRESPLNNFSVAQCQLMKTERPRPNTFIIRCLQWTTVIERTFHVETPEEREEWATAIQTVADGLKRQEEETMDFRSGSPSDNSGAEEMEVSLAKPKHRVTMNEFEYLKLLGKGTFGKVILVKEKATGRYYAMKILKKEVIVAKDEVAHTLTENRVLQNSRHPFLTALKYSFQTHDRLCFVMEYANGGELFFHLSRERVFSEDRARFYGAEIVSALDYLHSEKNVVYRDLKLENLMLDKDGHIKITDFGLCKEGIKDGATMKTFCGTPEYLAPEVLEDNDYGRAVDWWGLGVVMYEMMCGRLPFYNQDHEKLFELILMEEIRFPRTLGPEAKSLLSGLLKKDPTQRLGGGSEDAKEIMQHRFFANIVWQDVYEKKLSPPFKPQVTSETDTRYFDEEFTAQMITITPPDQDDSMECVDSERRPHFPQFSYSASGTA

`NCC(=O)Nc1ccc(-n2nc(C(F)(F)F)cc2-c2ccc3c(ccc4ccccc43)c2)cc1` [AR-12] was tested, and the Activity (Salmonella typhimurium [1]) was “Active”, the inhibition [2] was “Dose-dependent effect” and the Survival (Salmonella typhimurium [3]) was 8.1 days. The Activity (RAW264.7 [4]) was “Non-toxic”, the Activity (Salmonella typhimurium [5]) was “Active” and the Activity (Salmonella typhimurium [6]) was 83%. For the same compound, the Activity (Salmonella typhimurium [7]) was “inactive”, the Activity (Salmonella typhimurium [8]) was 25% and the Activity (Salmonella typhimurium [9]) was 98%. For the same compound, the inhibition [10] was “Active”, the Activity (RAW264.7 [11]) was “Non-toxic” and the Activity (RAW264.7 [12]) was “Active”. The Activity (Salmonella typhimurium [13]) was “inactive”, the Activity (RAW264.7 [14]) was “Active” and the Activity (Salmonella typhimurium [15]) was 82%. For the same compound, the IC50 (Salmonella typhimurium [16]) was 200 nM, the IC50 (RAW264.7 [17]) was greater than 10000 nM and the Activity (Salmonella typhimurium [18]) was “Active”. For the same compound, the Activity (Salmonella typhimurium [19]) was “inactive”, the Activity (Salmonella typhimurium [20]) was 99% and the Activity (Salmonella typhimurium [21]) was 90%. For the same compound, the Activity (Salmonella typhimurium [22]) was 21.2%, the inhibition [23] was “Dose-dependent effect” and the Activity (Salmonella typhimurium [24]) was 90%. For the same compound, the Activity (Salmonella typhimurium [25]) was “Active”, the Activity (Salmonella typhimurium [26]) was “Active” and the Activity (Salmonella typhimurium [27]) was 43%. For the same compound, the Activity (Salmonella typhimurium [28]) was 96% and the Activity (Salmonella typhimurium [29]) was “Active”.
